Test results: ChEMBL document CHEMBL4513216, “Probing the Open Global Health Chemical Diversity Library for Multistage-Active Starting Points for Next-Generation Antimalarials” (ACS Infect Dis, 2020)

Test: Toxicity liver stage against HepG2, at 10uM
Assay type: cell-based
Set-up: test concentration 10 uM, cell line HepG2-A16-CD81EGFP
Conditions: human, HepG2-A16-CD81EGFP cells; read-out: INHIBITION
Summary of the method: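 Uninfected HepG2-A16-CD81EGFP cells, 3 × 10^3 per well, 1536-well, plated on prespotted compound at 10 μM final, parasite-free screening media added to match infected plates; puromycin 10 μM positive, DMSO 0.5% negative; run in parallel with 48 h PbLuc assay at 37 °C, 5% CO2; viability by CellTiter-Glo luminescence, normalized to controls.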

| SMILES | cytotoxicity at 10 µM [%] |
| --- | --- |
| COc1ccc(CN2C[C@@H]3OCC(=O)N(CC(N)=O)[C@@H]3C2)cc1 | -4.54 |
| Cc1cc(C(=O)N2CCN(c3nc4c(F)cccc4s3)CC2)no1 | -3.64 |
| CCc1ccc(S(=O)(=O)Nc2cnc(N3CCOCC3)nc2)cc1 | -7.72 |
| O=S(=O)(Nc1cnc(N2CCOCC2)nc1)c1ccc(C(F)(F)F)cc1 | -2.73 |
| O=C(CN1CCC(c2nnc(C(F)(F)F)o2)CC1)Nc1cccnc1 | -2.46 |
| Cn1cc(S(=O)(=O)NCc2ccsc2)cn1 | 0.978 |
| O=C(CC1CC1)N1C[C@H]2CN(CC3CC3)C(=O)[C@H]2C1 | 3.91 |
| Cc1nc(NC(C)C)nc2c1CN(Cc1cccs1)CC2 | 0.718 |
| O=C(NC1CCC1)C1CCC2(CN(C(=O)c3ccno3)C2)O1 (stereo unspecified) | -134 |
| CC(=O)N1CCCC2(CCN(Cc3ccc(Cl)c(C(F)(F)F)c3)C2)C1 (stereo unspecified) | 11.9 |
| CC(C)N(C)Cc1noc2c1CN(C(=O)c1ccsc1)CC2 | 4.89 |
| Cc1cnc(C(=O)N2C[C@@H]3[C@@H](C2)OCC(=O)N3CC2CCCC2)cn1 | -3.78 |
| Cc1ccsc1CN1CC[C@H]2O[C@H](C(=O)N3CCCO3)CC[C@H]21 | 4.52 |
| Cn1cc(-c2cnc(N3CCCC3)nc2)cc1C(=O)N1CCOCC1 | -3.87 |
| CC(C)NC(=O)N1CCC2(COCc3cnc(N4CCOCC4)nc32)C1 (stereo unspecified) | -8.75 |
| CSc1ccc(C2CC(=O)Nc3c2c(=O)[nH]c2ncnn32)cc1 (stereo unspecified) | -8.22 |
| O=C([C@H]1COC[C@H]2CN(Cc3ccco3)C[C@H]21)N1CCCO1 | -8.79 |
| Cc1cc(N2CCC(O)(CN(C)C(=O)CCN)C2)c2cnccc2n1 (stereo unspecified) | -2.06 |
| Cc1nc(NCCN2CCCC2=O)cc(C2CN(C)CCO2)n1 (stereo unspecified) | -10.5 |
| CS(=O)(=O)c1cncnc1C1CCCN(C(=O)Nc2ccc(F)cc2)C1 (stereo unspecified) | -1.86 |
| Cc1noc(C2(C)CCN(C(=O)C(C)C)CC2)n1 | -5.14 |
| COCCN1CC(c2cc(O)nc(NC(C)C)n2)CC1=O (stereo unspecified) | -39.7 |
| Cc1ccc(Br)cc1NC(=O)NCC(O)CO (stereo unspecified) | 12.9 |

| SMILES | cytotoxicity at 10 µM [%] |
| --- | --- |
| CC(=O)c1ccc(N2CCN(C(=O)NC(C)c3ccc(C)o3)CC2)cc1 (stereo unspecified) | 10.1 |
| CCCC(=O)NCC(=O)Nc1cc(F)ccc1SCC(F)F | 10.8 |
| Cc1cccc(C(=O)N2CCCC2)c1NCC(=O)NC(C)(C#N)C1CC1 (stereo unspecified) | -6.8 |
| CCS(=O)(=O)NCC(=O)N1CCC(c2cc3ccccc3[nH]2)CC1 | -7.79 |
| Cc1nc(C(C)(C)NCc2ncc(C3CC3)o2)sc1C | 3.57 |
| NC(=O)C1CCN(S(=O)(=O)c2cnn(-c3ccccc3)c2)C1 (stereo unspecified) | 7.68 |
| CCNC(=O)CN1CCc2c(Br)ccc(F)c2C1 | 4.34 |
| O=C(CC1CCN(c2ncnc3cccc(F)c23)CC1)N1CCCC1 | 7.28 |
| Cc1noc(C)c1NC(=O)NC1CCN(C(=O)OC(C)(C)C)CC1 | 4.77 |
| Cc1ccc(N2CCCC(Nc3nn4cc(C)nc4s3)C2)nn1 (stereo unspecified) | -5.78 |
| COc1ccc2cc(C(=O)NCCNc3ccc(C)nn3)[nH]c2c1 | -3.09 |
| COCCCNC(=O)NCc1nc(C)c(C)o1 | 10.1 |
| CC1=NN(c2ccc(C(=O)OCCNC(=O)c3ccncc3)cc2)CC1 | -3.62 |
| c1cncc(CN2CCC(c3n[nH]c(C4CC4)n3)CC2)c1 | 4.99 |
| Cc1ccc(CC(=O)N2CCC(c3nnc4n3CCC4)CC2)cc1 | 4.78 |
| CC(C)CC(C)N(C)Cc1nnc(-c2ccco2)o1 (stereo unspecified) | 6.07 |
| O=C(NCCc1noc(-c2ccccn2)n1)NCC1CCCC1 | 0.321 |
| CC(NC(=O)Nc1ccc(F)c(F)c1)c1nc[nH]n1 (stereo unspecified) | 0.185 |
| COCc1nc2cc(NCc3nc(C)cs3)ccc2o1 | -2.57 |
| CN(Cc1ccccc1)C(=O)CCNS(=O)(=O)c1cccnc1 | -1.24 |
| Cc1cc(C)n(-c2ccc(N3CCC4(CC3)OCC(C)O4)nc2)n1 (stereo unspecified) | -1.39 |
| Cc1cc(NC(=O)c2ccc(F)cc2Br)n(C)n1 | -3.12 |
| CCN(CC)c1ncc(CNC2CCc3ncnn3C2)s1 (stereo unspecified) | -1.06 |

| SMILES | cytotoxicity at 10 µM [%] |
| --- | --- |
| CC(C)N(Cc1ccccc1)C(=O)NCCNC(=O)c1cccnc1 | -1.66 |
| O=C(NC1CCCN(c2ccc(OC(F)F)cc2)C1)c1ccon1 (stereo unspecified) | -7 |
| CC(C)(C)C(=O)N1CCN(CCOc2cccc(C#N)c2)CC1 | 3.53 |
| COc1c(Br)cccc1CCNC(=O)c1ccon1 | -2.88 |
| COC(=O)N1CCC(NC(=O)N2CCCC2c2ccsc2)CC1 (stereo unspecified) | 10.5 |
| CCC1(c2ccc(NS(=O)(=O)c3cccs3)cc2)CCC(=O)NC1=O (stereo unspecified) | -8.55 |
| CC(C)OC(=O)CNC(=O)Nc1ccc(-c2nc(C(C)C)no2)cc1 | -5.81 |
| Cn1ccc(NCc2cc3cc(F)ccc3o2)n1 | -12.4 |
| Cn1ccc(CN2CCCN(c3nccs3)CC2)cc1=O | 0.0833 |
| Cc1noc2ncc(S(=O)(=O)Nc3cc(CC(C)(C)C)[nH]n3)cc12 | 5.55 |
| Cc1nn(C)c(C)c1CCC(=O)Nc1cccn(C)c1=O | -1.96 |
| O=C(CN1CCCCC1C1OCCO1)Nc1ccc(F)c(F)c1 (stereo unspecified) | -3.53 |
| CN(CC(=O)NCc1ccccn1)CC1CCCN1c1cccnn1 (stereo unspecified) | -5.47 |
| Cc1nc2c(c(C)c1CC(=O)Nc1ccc(Cl)cc1)c(=O)[nH]n2C | -2.85 |
| CCN(CC1CN(Cc2ncc(C)o2)CCO1)c1cccnn1 (stereo unspecified) | -0.343 |
| CC(O)CN1CCN(C(=O)CN(C)c2cnccn2)CC1 (stereo unspecified) | 2.53 |
| Cn1ccnc1CNC(=O)N(CCCO)C1CCCc2ccccc21 (stereo unspecified) | -6.19 |
| O=C(NCCc1nnc2n1CCC2)NC1(c2cccc(F)c2)CC1 | 3.07 |
| CCOC(CC)C(=O)NCCC(=O)N1CCN(c2ncccn2)CC1 (stereo unspecified) | -3.91 |
| O=C(C1CC2(CCNCC2)CN1)N1CCN(c2cccc(Cl)c2Cl)CC1 (stereo unspecified) | -13.9 |
| CNS(=O)(=O)CCNCC1(O)CCCN(CCC2CCCCC2)C1=O (stereo unspecified) | 0.28 |
| CSCCC(=O)N1CCC(c2nnc(CN(C)CCO)n2C)CC1 | 0.583 |
| CC(=O)Nc1ccc(-c2ccccc2NC(=O)CN)cc1 | 2.83 |

| SMILES | cytotoxicity at 10 µM [%] |
| --- | --- |
| CC(C)CN1CC(c2nc(C3CC3)n[nH]2)CC1=O (stereo unspecified) | -1.64 |
| COCc1ncc(-c2nccn2CCN(C)C)cn1 | 0.126 |
| O=C(NCC1CCCO1)c1ccc(S(=O)(=O)NCCc2cn[nH]c2)cc1 (stereo unspecified) | 5.5 |
| CC(C)c1cc(C2CCCN2Cc2nc(-c3ccco3)no2)no1 (stereo unspecified) | -3.45 |
| CC(c1cccc(-c2ncccc2F)c1)N(C)C (stereo unspecified) | -19.4 |
| Cc1nccn1CCC1CCCCN1C(=O)c1ccc2nonc2c1 (stereo unspecified) | -6.55 |
| COc1cccc(OC2CN(C(=O)c3sccc3C)C2)c1 | 2.3 |
| Cc1ccn(CCNc2ncnc3c2CCN(Cc2ncc[nH]2)CC3)n1 | -1.47 |
| Cc1cc(C(=O)N(C)Cc2nc(-c3ccccn3)no2)c(C)o1 | 2.84 |
| CC(C)Cn1c(=O)n(CCCn2cccn2)c2cc(C(=O)O)cnc21 | 1.18 |
| Cc1nn(C)c(C)c1CCC(=O)N(C)Cc1ccc2nsnc2c1 | -1.62 |
| CN(Cc1ccccc1-n1cccn1)c1nc(N)nc2c1CCNCC2 | -12.2 |
| COc1ccc(-n2nc(C)c(C(C)=O)c2C)cc1C(N)=O | -3.41 |
| CN(C)C(=O)CN1CCc2onc(-c3ccccc3F)c2C1 | 2.45 |
| Cc1cccnc1N1CCN(C(=O)CCc2cn3ccccc3n2)CC1 | -6.21 |
| Cc1ccnc(OCC(=O)N2CCN(c3ncccn3)CC2)n1 | -0.849 |
| CC(C)c1n[nH]c(C2CN(C(=O)c3cc(Cl)c[nH]3)CCO2)n1 (stereo unspecified) | -5.64 |
| CC(C)(C)c1nc(C(C)(C)NC(=O)C2CC(=O)N(CC3CC3)C2)no1 (stereo unspecified) | -5.4 |
| O=C(NCc1nn(-c2ccccc2)c2c1CCC2)NCC1COCCO1 (stereo unspecified) | -3.39 |
| CCn1ccnc1CN1CCCN(C(=O)c2cc[nH]n2)CC1 | -8.04 |
| CC(C)NC(=O)CCNC(=O)Nc1ccc(-n2cncn2)c(F)c1 | 0.485 |
| O=C(CC1=CCCCC1)Nc1ncn(CC(=O)N2CCCCCC2)n1 | 1.72 |
| CCc1nnc2n1CCN(C(=O)Cc1nc(-c3ccco3)oc1C)C2 | 1.19 |

| SMILES | cytotoxicity at 10 µM [%] |
| --- | --- |
| O=C(CCCNc1ncccn1)N1CCCC(n2ccnc2)C1 (stereo unspecified) | -15.1 |
| O=C(c1cscn1)N1CCCC(n2cncn2)C1 (stereo unspecified) | 0.301 |
| Cc1nn(C)c(N(C)C)c1CNCc1cccnc1N(C)C | 1.84 |
| O=C(CCOc1cccc(F)c1)N1CCCC(n2cccn2)C1 (stereo unspecified) | -14.7 |
| Cn1ccnc1CN1CCN(CC(O)c2ccc(F)cc2)CC1 (stereo unspecified) | -21.8 |
| O=C(NCCNc1ccc(C(F)(F)F)cn1)c1ccc(Br)cc1 | -6.28 |
| NS(=O)(=O)c1ccc(CC(=O)N2CCCC(n3cccn3)C2)cc1 (stereo unspecified) | -0.481 |
| CC(C)c1nccn1C1CCCN(C(=O)c2ccc3c(c2)OCO3)C1 (stereo unspecified) | 4.28 |
| COc1cc(CNCC2CN(C3CC3)CCO2)cc(OC)c1 (stereo unspecified) | -24.3 |
| CC(C)n1cnc2c1C(C(=O)NCCO)N(Cc1ccccc1)CC2 (stereo unspecified) | 2.43 |
| O=C1N(c2ccsc2)CCC12CCCN(Cc1cccnc1)C2 (stereo unspecified) | -128 |
| c1csc(CN2CCC3(CCOCC3COCC3CC3)CC2)n1 (stereo unspecified) | 5.02 |
| Cc1ccc(CN2CC(C(=O)NCC3CC3)C3(CCOCC3)C2)s1 (stereo unspecified) | -3.66 |
| COCCN1CCC(c2nc3ccc(-c4ccccc4)cn3n2)CC1 | -8.84 |
| CC(C)(C)c1n[nH]cc1CNC1CCC(OCC(F)(F)F)CC1 (stereo unspecified) | -0.0197 |
| COCC(=O)N1CCC(c2nc3ccc(N4CCCC4)cn3n2)CC1 | -15.4 |
| COc1ncnc2c1CCN(C(=O)NCc1cccnc1)CC2 | -133 |
| Cc1ccc(N2CC[C@@H]3CN(Cc4cc[nH]n4)C[C@@H]3C2)nn1 | 3.47 |
| CC(C)n1nc(CN2CCOCC2)c2c1CN(Cc1ccsc1)C2 | -132 |
